Measured values published in ChEMBL document CHEMBL1152661, “Synthesis of tetraglucosyl- and tetrapolyamine-tetrabenzoporphyrin conjugates for an application in PDT” (Bioorg Med Chem, 2009).
In brackets after ≈: the same amount, converted by molar mass. Blank lines part the entries; values can stand above or below the compound they belong to.

Assays:
HaCaT = assay: Photocytotoxicity against human HaCaT cells preincubated for 24 hrs in dark followed by illumination at 5.5 x 10^-2 mW/cm'2 light measured after 24 hrs post illumination by MTT assay; format: functional, cell-based
MCF7 = assay: Photocytotoxicity against human MCF7 cells preincubated for 24 hrs in dark followed by illumination at 5.5 x 10^-2 mW/cm'2 light measured after 24 hrs post illumination by MTT assay; format: functional, cell-based
[1] = Induction of singlet oxygen production assessed as appearance of ergosterol acetate epidioxide at 10 uM after 10 mW/cm'2 irradiation for 30 mins by TLC; format: physicochemical; conditions: 0.5 h
[2] = Octanol-water partition coefficient, log P at 300 uM by absorption spectroscopy; format: physicochemical
How it was run: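 1-Octanol/water partitioning at 25 °C using equal volumes of water and 1-octanol. Dye solution at 300 µM was vortexed and centrifuged. Aliquots of each phase were diluted separately into MeOH, and dye concentration was read by absorption spectroscopy. log P = log([dye]octanol/[dye]water).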

[3] = Photostability assessed as residual absorbance at 2.5 mW/cm'2 irradiation for 45 mins by photobleaching test; format: physicochemical; conditions: read-out: Stability
How it was run: (§1)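 Solutions were irradiated with white light at fluence 2.5 mW/cm2. Absorbance was measured at the Soret band maximum and reported as % residual absorbance versus irradiation time.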

[4] = Photostability assessed as residual absorbance at 2.5 mW/cm'2 irradiation for 15 mins by photobleaching test; format: physicochemical; conditions: read-out: Stability; how it was run: as §1
[5] = Photostability assessed as residual absorbance at 2.5 mW/cm'2 irradiation for 60 mins by photobleaching test; format: physicochemical; conditions: read-out: Stability; how it was run: as §1
[6] = Photostability assessed as residual absorbance at 2.5 mW/cm'2 irradiation for 30 mins by photobleaching test; format: physicochemical; conditions: read-out: Stability; how it was run: as §1
[7] = Homo sapiens, HaCaT, read-out: IC50
[8] = Homo sapiens, MCF7, read-out: IC50

Compound: c1ccc(-c2c3nc(c(-c4ccccc4)c4[nH]c(c(-c5ccccc5)c5nc(c(-c6ccccc6)c6[nH]c2c2ccccc62)-c2ccccc2-5)c2ccccc42)-c2ccccc2-3)cc1 [Ar4TBP]
- IC50 (HaCaT; hacat): Not Active
- IC50 (MCF7; mcf7): Not Active

Compound: O=C1OC2(c3ccccc31)c1cc(Br)c(O)c(Br)c1Oc1c2cc(Br)c(O)c1Br [EOSIN]
- Activity [1]: Active

Compound: CC(=O)OC[C@H]1O[C@H](OCC(=O)NCOCCOCCNC(=O)c2ccc(-c3c4nc(c(-c5ccc(C(=O)NCCOCCOCNC(=O)CO[C@H]6O[C@H](COC(C)=O)[C@@H](OC(C)=O)[C@H](OC(C)=O)[C@H]6O)cc5)c5[nH]c(c(-c6ccc(C(=O)NCCOCCOCNC(=O)CO[C@H]7O[C@H](COC(C)=O)[C@@H](OC(C)=O)[C@H](OC(C)=O)[C@H]7O)cc6)c6nc(c(-c7ccc(C(=O)NCCOCCOCNC(=O)CO[C@H]8O[C@H](COC(C)=O)[C@@H](OC(C)=O)[C@H](OC(C)=O)[C@H]8O)cc7)c7[nH]c3c3ccccc73)-c3ccccc3-6)c3ccccc53)-c3ccccc3-4)cc2)[C@H](O)[C@@H](OC(C)=O)[C@@H]1OC(C)=O
- Activity [1]: Active

Compound: CC(C)(C)OC(=O)NCCCN(CCCCNC(=O)c1ccc(-c2c3nc(c(-c4ccc(C(=O)NCCCCN(CCCCN(CCCNC(=O)OC(C)(C)C)C(=O)OC(C)(C)C)CCCNC(=O)OC(C)(C)C)cc4)c4[nH]c(c(-c5ccc(C(=O)NCCCCN(CCCCN(CCCNC(=O)OC(C)(C)C)C(=O)OC(C)(C)C)CCCNC(=O)OC(C)(C)C)cc5)c5nc(c(-c6ccc(C(=O)NCCCCN(CCCCN(CCCNC(=O)OC(C)(C)C)C(=O)OC(C)(C)C)CCCNC(=O)OC(C)(C)C)cc6)c6[nH]c2c2ccccc62)-c2ccccc2-5)c2ccccc42)-c2ccccc2-3)cc1)CCCCN(CCCNC(=O)OC(C)(C)C)C(=O)OC(C)(C)C
- Activity [1]: Active

Compound: NCCCCN(CCCN)CCCCNC(=O)c1ccc(-c2c3nc(c(-c4ccc(C(=O)NCCCCN(CCCN)CCCCN)cc4)c4[nH]c(c(-c5ccc(C(=O)NCCCCN(CCCN)CCCCN)cc5)c5nc(c(-c6ccc(C(=O)NCCCCN(CCCN)CCCCN)cc6)c6[nH]c2c2ccccc62)-c2ccccc2-5)c2ccccc42)-c2ccccc2-3)cc1
- IC50 (HaCaT; [7]): 3.42 µg/mL (≈ 1.92 µM)
- Activity [1]: Active
- logP at 300 µM [2]: -0.21
- remaining at 0.75 h [3]: 97%
- IC50 (MCF7; [8]): 7.28 µg/mL (≈ 4.08 µM)
- remaining at 0.25 h [4]: 100%
- remaining at 1 h [5]: 96%
- remaining at 0.5 h [6]: 99%

Compound: OC[C@H]1O[C@@H](Oc2ccc(-c3c4nc(c(-c5ccc(O[C@@H]6O[C@H](CO)[C@@H](O)[C@H](O)[C@H]6O)cc5)c5[nH]c(c(-c6ccc(O[C@@H]7O[C@H](CO)[C@@H](O)[C@H](O)[C@H]7O)cc6)c6nc(c(-c7ccc(O[C@@H]8O[C@H](CO)[C@@H](O)[C@H](O)[C@H]8O)cc7)c7[nH]c3c3ccccc73)-c3ccccc3-6)c3ccccc53)-c3ccccc3-4)cc2)[C@H](O)[C@@H](O)[C@@H]1O
- IC50 (HaCaT; [7]): 0.971 µg/mL (≈ 0.636 µM)
- Activity [1]: Active
- logP at 300 µM [2]: 0.18
- remaining at 0.75 h [3]: 98%
- IC50 (MCF7; [8]): 8.41 µg/mL (≈ 5.51 µM)
- remaining at 0.25 h [4]: 100%
- remaining at 1 h [5]: 95%
- remaining at 0.5 h [6]: 99%

Compound: NCCCNCCCCN(CCCN)CCCCNC(=O)c1ccc(-c2c3nc(c(-c4ccc(C(=O)NCCCCN(CCCN)CCCCNCCCN)cc4)c4[nH]c(c(-c5ccc(C(=O)NCCCCN(CCCN)CCCCNCCCN)cc5)c5nc(c(-c6ccc(C(=O)NCCCCN(CCCN)CCCCNCCCN)cc6)c6[nH]c2c2ccccc62)-c2ccccc2-5)c2ccccc42)-c2ccccc2-3)cc1
- IC50 (HaCaT; hacat): Not Active
- Activity [1]: Active
- logP at 300 µM [2]: -0.47
- remaining at 0.75 h [3]: 99%
- IC50 (MCF7; mcf7): Not Active
- remaining at 0.25 h [4]: 100%
- remaining at 1 h [5]: 97%
- remaining at 0.5 h [6]: 100%

Now from value to compound, other results behind:

- Activity [1]: Active
Compound: CC(C)(C)OC(=O)NCCCCN(CCCCNC(=O)c1ccc(-c2c3nc(c(-c4ccc(C(=O)NCCCCN(CCCCNC(=O)OC(C)(C)C)CCCNC(=O)OC(C)(C)C)cc4)c4[nH]c(c(-c5ccc(C(=O)NCCCCN(CCCCNC(=O)OC(C)(C)C)CCCNC(=O)OC(C)(C)C)cc5)c5nc(c(-c6ccc(C(=O)NCCCCN(CCCCNC(=O)OC(C)(C)C)CCCNC(=O)OC(C)(C)C)cc6)c6[nH]c2c2ccccc62)-c2ccccc2-5)c2ccccc42)-c2ccccc2-3)cc1)CCCNC(=O)OC(C)(C)C

- Activity [1]: Active
Compound: PORFIMER SODIUM
- IC50 (HaCaT; hacat): 0.0787 µg/mL
- IC50 (MCF7; mcf7): 1.224 µg/mL

- Activity [1]: Active
Compound: NCCOCCOCCNC(=O)c1ccc(-c2c3nc(c(-c4ccc(C(=O)NCCOCCOCCN)cc4)c4[nH]c(c(-c5ccc(C(=O)NCCOCCOCCN)cc5)c5nc(c(-c6ccc(C(=O)NCCOCCOCCN)cc6)c6[nH]c2c2ccccc62)-c2ccccc2-5)c2ccccc42)-c2ccccc2-3)cc1

- Activity [1]: Active
Compound: O=C([O-])c1c(Cl)c(Cl)c(Cl)c(Cl)c1-c1c2cc(I)c(=O)c(I)c-2oc2c(I)c([O-])c(I)cc12.[K+].[K+]

- Activity [1]: Active
Compound: CC(C)(C)OC(=O)NCCOCCOCCNC(=O)c1ccc(-c2c3nc(c(-c4ccc(C(=O)NCCOCCOCCNC(=O)OC(C)(C)C)cc4)c4[nH]c(c(-c5ccc(C(=O)NCCOCCOCCNC(=O)OC(C)(C)C)cc5)c5nc(c(-c6ccc(C(=O)NCCOCCOCCNC(=O)OC(C)(C)C)cc6)c6[nH]c2c2ccccc62)-c2ccccc2-5)c2ccccc42)-c2ccccc2-3)cc1
